Experimental findings from ChEMBL document CHEMBL4480457, “Dihydrophenanthrenes from Juncus effusus as Inhibitors of OAT1 and OAT3” (J Nat Prod, 2019) are described below.

One data set concerns the target T1, OAT1 (SLC22A6) (Homo sapiens, UniProt Q4U2R8).
T1 sequence (Q4U2R8 whole entry): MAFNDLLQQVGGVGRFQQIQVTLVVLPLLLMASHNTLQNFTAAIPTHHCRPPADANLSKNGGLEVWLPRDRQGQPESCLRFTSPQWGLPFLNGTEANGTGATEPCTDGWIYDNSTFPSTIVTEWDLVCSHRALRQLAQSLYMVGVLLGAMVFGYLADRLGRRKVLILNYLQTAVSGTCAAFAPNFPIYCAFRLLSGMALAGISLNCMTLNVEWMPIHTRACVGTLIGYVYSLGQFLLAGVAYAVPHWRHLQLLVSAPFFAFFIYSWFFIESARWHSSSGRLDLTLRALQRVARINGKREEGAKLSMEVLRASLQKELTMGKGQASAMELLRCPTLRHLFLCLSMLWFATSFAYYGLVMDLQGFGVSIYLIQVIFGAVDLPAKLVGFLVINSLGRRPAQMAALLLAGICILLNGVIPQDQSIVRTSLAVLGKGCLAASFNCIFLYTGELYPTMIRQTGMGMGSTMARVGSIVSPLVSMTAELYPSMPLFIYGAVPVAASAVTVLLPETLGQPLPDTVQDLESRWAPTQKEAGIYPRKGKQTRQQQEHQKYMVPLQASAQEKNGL
The experiment in a line: Inhibition of OAT1 (unknown origin) expressed in HEK293 cells assessed as reduction in 6-CF uptake at 50 uM measured after 5 mins by fluorescence assay relative to control. The class given is cell-based. To be noted: HEK293 cells expressing OAT1, probe 6-CF. Summed up: (§1)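 Transfected HEK293 cells stably expressing OAT1 or OAT3, maintained under hygromycin B selection, were seeded on poly-D-lysine plates and grown 24 h. Cells preincubated 5 min at 37 °C in Hepes uptake buffer (pH 7.2), then exposed 5 min to 4 μM 6-CF with compound at 50 μM. Ice-cold stop, PBS wash, Triton lysis. Fluorescence read at 485/528 nm, normalized to BCA protein, in triplicate.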

Another data set has as its target T2, OAT3 (Homo sapiens, UniProt Q8TCC7).
T2 sequence (Q8TCC7 whole entry): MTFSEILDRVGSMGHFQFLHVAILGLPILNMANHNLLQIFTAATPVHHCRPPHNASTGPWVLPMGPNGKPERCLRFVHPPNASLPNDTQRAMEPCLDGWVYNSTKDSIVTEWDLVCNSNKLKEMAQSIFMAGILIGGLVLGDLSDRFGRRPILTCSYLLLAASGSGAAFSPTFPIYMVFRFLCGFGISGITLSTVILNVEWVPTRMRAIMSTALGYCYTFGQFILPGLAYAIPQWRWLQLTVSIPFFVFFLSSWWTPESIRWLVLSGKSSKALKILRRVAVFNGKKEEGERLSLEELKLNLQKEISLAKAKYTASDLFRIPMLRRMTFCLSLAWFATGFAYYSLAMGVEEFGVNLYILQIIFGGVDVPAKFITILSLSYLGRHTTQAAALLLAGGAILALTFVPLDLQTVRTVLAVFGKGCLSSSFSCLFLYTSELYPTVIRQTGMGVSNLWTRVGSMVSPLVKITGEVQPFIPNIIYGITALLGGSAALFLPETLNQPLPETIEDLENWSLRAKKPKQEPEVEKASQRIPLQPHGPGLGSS
Kind of data set: Inhibition of OAT3 (unknown origin) expressed in HEK293 cells assessed as reduction in 6-CF uptake at 50 uM measured after 5 mins by fluorescence assay relative to control. The class given is cell-based. To be noted: HEK293 cells expressing OAT3, probe 6-CF. Summed up:
as §1

For data set [1], the target named is T3, Organic anion transporter 3 (Homo sapiens, UniProt Q8TCC7).
T3 sequence (Q8TCC7 whole entry): T2 sequence (Q8TCC7 whole entry)
The experiment in a line: Inhibition of OAT3 (unknown origin) expressed in HEK293 cells assessed as reduction in 6-CF uptake measured after 5 mins by fluorescence assay. In kind it is cell-based. The note with it: for inhibition (INH): human, hek293, 5 min. Summed up:
(§2)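 Uptake of 4 μM 6-CF measured over 5 min in stable OAT1- or OAT3-HEK293 cells, in pH 7.2 Hepes buffer at 37 °C with serial dilutions of compound. Lysate fluorescence (485/528 nm) normalized to protein, triplicate. IC50 obtained by nonlinear regression, reported as mean ± SEM.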

Data set [2] concerns the target T4, Solute carrier family 22 member 6 (Homo sapiens, UniProt Q4U2R8).
T4 sequence (Q4U2R8 whole entry): T1 sequence (Q4U2R8 whole entry)
Kind of data set: Inhibition of OAT1 (unknown origin) expressed in HEK293 cells assessed as reduction in 6-CF uptake measured after 5 mins by fluorescence assay. The class given is cell-based. The note with it: for inhibition (INH): human, hek293, 5 min. An outline of the steps: as §2

Data set [3] in a line: Toxicity in Wistar rat at 10 mg/kg, po administered via gavage. In kind it is organism-based. The note with it: in vivo. An outline of the steps:
(§3)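 Preliminary test in fasted rats: single oral gavage dose in 40% PEG-400, observed for toxic response.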

Data set [4] is described as follows: Toxicity in Wistar rat at 20 mg/kg, po administered via gavage. The class given is organism-based. To be noted: in vivo. An outline of the steps: as §3
In data set [5] the test system is Rattus norvegicus. Kind of data set: In vivo inhibition of OAT1 and OAT3 in Wistar rat assesed as increase in furosemide AUC (0 to t) at 20 mg/kg, po administered via gavage pretreated for 5 mins followed by furosemide addition and measured within 10 mins by HPLC analysis. The class given is functional. Also on record: scale not given: the % may be the effect or the level left. An outline of the steps: (§4)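 Rats (5 per group) fasted 12 h, then pretreated by oral gavage with test agent in 40% PEG-400 or vehicle. After 5 min, furosemide 10 mg/kg in saline given by tail vein injection. Orbital sinus blood taken at 2–120 min. Plasma extracted with MeCN containing warfarin internal standard. Furosemide quantified by C18 HPLC with UV detection at 280 nm. AUC0−t calculated.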

Data set [6] deals with Rattus norvegicus. Kind of data set: In vivo inhibition of OAT1 and OAT3 in Wistar rat assesed as increase in furosemide AUC (0 to t) at 10 mg/kg, po administered via gavage pretreated for 5 mins followed by furosemide addition and measured within 10 mins by HPLC analysis. In kind it is functional. Also on record: scale not given: the % may be the effect or the level left. The note with it: in the assay text read “at 20 mg/kg” for “at 10 mg/kg”. An outline of the steps: as §4

Data set [7] deals with Rattus norvegicus. Kind of data set: In vivo inhibition of OAT1 and OAT3 in Wistar rat assesed as increase in furosemide AUC (0 to t) at 20 mg/kg, po administered via gavage pretreated for 5 mins followed by furosemide addition and measured within 30 mins by HPLC analysis. The class given is functional. Also on record: scale not given: the % may be the effect or the level left. An outline of the steps: as §4

The subject of data set [8] is Rattus norvegicus. The experiment in a line: In vivo inhibition of OAT1 and OAT3 in Wistar rat assesed as increase in furosemide AUC (0 to t) at 10 mg/kg, po administered via gavage pretreated for 5 mins followed by furosemide addition and measured within 30 mins by HPLC analysis. The class given is functional. The arrangement: scale not given: the % may be the effect or the level left. To be noted: in the assay text read “at 20 mg/kg” for “at 10 mg/kg”. Summed up: as §4

Data set [9] relates to Rattus norvegicus. Kind of data set: In vivo inhibition of OAT1 and OAT3 in Wistar rat assesed as increase in furosemide AUC (0 to t) at 20 mg/kg, po administered via gavage pretreated for 5 mins followed by furosemide addition and measured within 90 mins by HPLC analysis. In kind it is functional. The arrangement: scale not given: the % may be the effect or the level left. Summed up:
as §4

For data set [10], the system named is Rattus norvegicus. Kind of data set: In vivo inhibition of OAT1 and OAT3 in Wistar rat assesed as increase in furosemide AUC (0 to t) at 10 mg/kg, po administered via gavage pretreated for 5 mins followed by furosemide addition and measured within 90 mins by HPLC analysis. The class given is functional. The arrangement: scale not given: the % may be the effect or the level left. Summed up:
as §4

For `C=Cc1cc(C(=O)O)cc2c1CCc1c-2ccc(O)c1C`, the inhibition (as a rule, the change of the read-out against control, counted positive when it falls) at 5 min, 50 µM is below 50% on OAT1 (SLC22A6) and above 50% on OAT3. Also, in data set [1], the concentration for half-maximal inhibition (IC50) (commonly the concentration at which inhibition is half-maximal) stood at 2800 nM. In addition, the “inhibition (INH)” value in data set [1] was “Dose-dependent effect”.
Take `C=Cc1cc(C(=O)O)cc2c1-c1ccc(O)c(C)c1CC2`: the inhibition at 5 min, 50 µM on OAT1 (SLC22A6) and at OAT3 was above 50% throughout. The values for the 50% inhibitory concentration (IC50) in [2] and in data set [1] were 4.4 µM and 1100 nM, respectively. Also, the “inhibition (INH)” value in [2] and in [1] was “Dose-dependent effect” in each case.
For the compound `C=Cc1cc(O)cc2c1-c1ccc(O)c(C)c1CC2` [EFFUSOL], the inhibition at 5 min, 50 µM at OAT1 (SLC22A6) and on OAT3 was above 50% each time. The figures for the IC50 in data set [2] and in data set [1] were 23.3 µM and 22700 nM, respectively.
Turning to `COC(C)c1cc(O)cc2c1-c1ccc(O)c(C)c1CC2` (racemic), the inhibition at 5 min, 50 µM on OAT1 (SLC22A6) and at OAT3 was above 50% in each case. In addition, the IC50 in [2] was found to be 43.1 µM; in [1] it was 8300 nM. Further, in data set [1], the “inhibition (INH)” value is “Dose-dependent effect”.
Consider `C=Cc1c(C(=O)O)ccc2c1CCc1c-2ccc(O)c1C`, for which the inhibition at 5 min, 50 µM on OAT1 (SLC22A6) and at OAT3 was above 50% each time. Besides, the half-inhibitory concentration (IC50) amounted to 18.3 µM in data set [2] and 1100 nM in data set [1]. In addition, the “inhibition (INH)” value in data set [1] is “Dose-dependent effect”.
As to `COc1cc(C(=O)c2ccc(O)c(OC)c2)ccc1O`, the inhibition at 5 min, 50 µM on OAT1 (SLC22A6) and at OAT3 was above 50% each time. The IC50 worked out at 3.5 µM in data set [2] and 2300 nM in data set [1]. Further, the “inhibition (INH)” value in data set [2] and in [1] was “Dose-dependent effect” each time.
`C=Cc1c(C)c(O)cc2c1-c1ccc(O)c(C)c1CC2`: the inhibition at 5 min, 50 µM at OAT1 (SLC22A6) is below 50%. Moreover, at OAT3, the inhibition at 5 min, 50 µM was above 50%. For the same compound, in [1], the 50% inhibitory concentration (IC50) is 6500 nM and the “inhibition (INH)” value is “Dose-dependent effect”.
For the compound `CCCN(CCC)S(=O)(=O)c1ccc(C(=O)O)cc1` [PROBENECID], in data set [3], the Activity entry is reported as “Non-Toxic”.
`C=Cc1cc2c(cc1C(=O)O)CCc1c-2ccc(O)c1C`: the inhibition at 5 min, 50 µM on OAT1 (SLC22A6) and on OAT3 was above 50% each time. In addition, the half-maximal inhibitory concentration (IC50) in data set [2] is 8.4 µM; in data set [1] it was 1300 nM. In addition, the “inhibition (INH)” value in data set [2] and in data set [1] was “Dose-dependent effect” in each case. Further, the Activity result in data set [4] is “Non-Toxic”; in the data set on Rattus norvegicus [5], 70%; in the data set on Rattus norvegicus [6] it was 70%; with Rattus norvegicus [7] it was 62%; in the data set with Rattus norvegicus [8], 62%; with Rattus norvegicus [9] it was 66%. Further, the Activity in the data set with Rattus norvegicus [10] was 66%.
